In ChEMBL document CHEMBL3259790, “In Vitro Membrane Permeation Studies and in Vivo Antinociception of Glycosylated Dmt(1)-DALDA Analogues” (ACS Med Chem Lett, 2014):
pIC50, pKi: −log10 of the molar value. Where a SMILES comes first, the peptide text is derived from it. [ ]: non-standard residue; d: D form. The star is where a group is joined. X1 = OC[C@H]1O[C@@H](n2cc(C*)nn2)[C@H](O)[C@@H](O)[C@H]1O; Dmt = Cc1cc(O)cc(C)c1C[C@H](N)C(=O)O

Legend:
Mu-type opioid receptor [1] = target: Mu-type opioid receptor (Rattus norvegicus, UniProt P33535); test: Displacement of [3H]DAMGO from mu opioid receptor in rat brain membranes; type: cell membranes, Membrane
Outline: (§1)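 Binding used rat brain membrane preparations, with MOR labelled by [3H]DAMGO and DOR by [3H]DSLET and read as displacement. Functional MOR activity was measured in isolated guinea pig ileum and DOR activity in isolated mouse vas deferens. Values are means of 3–4 experiments.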

[2] = target: Delta-type opioid receptor (Rattus norvegicus, UniProt P33533); test: Displacement of [3H]DSLET from delta opioid receptor in rat brain membranes; type: cell membranes, Membrane; outline: as §1
[3] = target: Delta-type opioid receptor (Mus musculus, UniProt P32300); test: Agonist activity at delta opioid receptor in mouse vas deferens; outline: as §1
Mu-type opioid receptor [4] = target: Mu-type opioid receptor (Cavia porcellus, UniProt P97266); test: Agonist activity at mu opioid receptor in guinea pig ileum; type: tissue-based; outline: as §1
Mus musculus [5] = test: Antinociceptive activity in C57Bl6 mouse assessed as maximum possible effect of tail flick latency at 0.5 mg/kg, iv after 180 mins by tail-flick assay; type: functional
Outline: (§2)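 C57Bl6 mice (23–25 g) were dosed intravenously at 0.5 mg/kg. Spinal antinociception was measured by tail-flick latency and expressed as %MPE. The response was tracked over time up to 180 min post-dose to find the time of peak effect.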

Plasma = test: Drug degradation in human plasma up to 20 hrs; type: ADME, cell-free
Mus musculus [6] = test: Antinociceptive activity in C57Bl6 mouse assessed as tail flick latency at 0.5 mg/kg, iv by tail-flick assay; type: functional, organism-based; set-up: dose 0.5 mg/kg; conditions: TDE = time-dependent effect; outline: as §2
Mus musculus [7] = test: Antinociceptive activity in iv dosed C57Bl6 mouse after 5 to 180 mins by hot plate test; type: functional
Outline: (§3)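 Intravenous dosing in C57Bl6 mice (23–25 g), with antinociception monitored up to 180 min by hot plate (supraspinal) or tail-flick (spinal) and expressed as %MPE. ED50 in mg/kg came from standard nonlinear regression of the log dose–response curve.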

Mus musculus [8] = test: Antinociceptive activity in C57Bl6 mouse at 0.5 mg/kg, iv by hot plate test; type: functional, organism-based; set-up: dose 0.5 mg/kg; conditions: TDE = time-dependent effect
Outline: (§4)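 C57Bl6 mice (23–25 g body weight) received a single intravenous dose of 0.5 mg/kg. Supraspinal antinociception was measured by hot plate and expressed as %MPE. Readings were followed over time up to 180 min after dosing to give the time course and the time of peak effect.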

Mus musculus [9] = test: Antinociceptive activity in iv dosed C57Bl6 mouse assessed as tail flick latency after 5 to 180 mins by tail-flick assay; type: functional; outline: as §3
Mus musculus [10] = test: Antinociceptive activity in C57Bl6 mouse assessed as time of peak effect of tail flick latency at 0.5 mg/kg, iv by tail-flick assay; type: functional; outline: as §2
Mus musculus [11] = test: Antinociceptive activity in C57Bl6 mouse assessed as maximum possible effect at 0.5 mg/kg, iv after 180 mins by hot plate test; type: functional; outline: as §4
Mus musculus [12] = test: Antinociceptive activity in C57Bl6 mouse assessed as time of peak effect at 0.5 mg/kg, iv by hot plate test; type: functional; outline: as §4
[13] = Half life in rat brain homogenates; type: ADME, tissue-based; conditions: brain homogenate
[14] = Half life in human plasma; type: ADME, cell-free

Sequence of Mu-type opioid receptor (Cavia porcellus, UniProt P97266) (P97266 whole entry): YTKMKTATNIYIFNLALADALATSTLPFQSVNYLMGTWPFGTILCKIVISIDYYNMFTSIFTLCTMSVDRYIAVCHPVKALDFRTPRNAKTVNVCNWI
Sequence of Delta-type opioid receptor (Mus musculus, UniProt P32300) (P32300 whole entry): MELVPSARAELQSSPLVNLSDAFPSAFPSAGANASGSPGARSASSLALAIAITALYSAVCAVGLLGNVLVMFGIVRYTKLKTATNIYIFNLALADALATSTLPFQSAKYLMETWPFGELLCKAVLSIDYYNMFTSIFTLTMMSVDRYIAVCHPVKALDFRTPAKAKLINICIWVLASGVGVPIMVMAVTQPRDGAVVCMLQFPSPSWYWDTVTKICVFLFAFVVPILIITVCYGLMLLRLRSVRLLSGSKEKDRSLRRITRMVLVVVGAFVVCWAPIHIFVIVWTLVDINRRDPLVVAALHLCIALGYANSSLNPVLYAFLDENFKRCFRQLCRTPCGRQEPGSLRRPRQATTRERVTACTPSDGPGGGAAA
Sequence of Mu-type opioid receptor (Rattus norvegicus, UniProt P33535) (P33535 whole entry): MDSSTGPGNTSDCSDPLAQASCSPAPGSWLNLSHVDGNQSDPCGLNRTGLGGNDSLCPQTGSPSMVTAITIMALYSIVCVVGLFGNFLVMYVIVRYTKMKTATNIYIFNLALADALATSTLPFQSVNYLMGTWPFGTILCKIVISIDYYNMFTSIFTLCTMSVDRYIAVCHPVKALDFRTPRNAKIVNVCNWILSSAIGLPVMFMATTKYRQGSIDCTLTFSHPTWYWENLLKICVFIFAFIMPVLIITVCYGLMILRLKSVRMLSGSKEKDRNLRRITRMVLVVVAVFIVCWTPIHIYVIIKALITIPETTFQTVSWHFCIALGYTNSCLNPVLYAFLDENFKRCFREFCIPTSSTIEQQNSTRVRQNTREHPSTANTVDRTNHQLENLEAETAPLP
Sequence of Delta-type opioid receptor (Rattus norvegicus, UniProt P33533) (P33533 whole entry): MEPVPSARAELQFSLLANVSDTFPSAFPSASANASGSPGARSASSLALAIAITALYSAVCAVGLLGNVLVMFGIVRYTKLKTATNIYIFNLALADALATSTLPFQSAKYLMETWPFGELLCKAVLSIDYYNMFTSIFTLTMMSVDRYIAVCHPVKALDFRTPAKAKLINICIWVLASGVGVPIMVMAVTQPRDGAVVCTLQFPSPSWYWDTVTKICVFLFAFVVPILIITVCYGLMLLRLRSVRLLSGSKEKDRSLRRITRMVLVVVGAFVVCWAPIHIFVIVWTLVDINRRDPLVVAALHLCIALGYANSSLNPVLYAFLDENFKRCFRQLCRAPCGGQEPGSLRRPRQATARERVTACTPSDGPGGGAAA

| SMILES | pKi (Mu-type opioid receptor [1]) | pKi [2] | pIC50 [3] | pIC50 (Mu-type opioid receptor [4]) | MPE (Mus musculus [5]) [%] | Stability (Plasma) | Activity (Mus musculus [6]) | Activity (Mus musculus [7]) | ED50 (Mus musculus [7]) [mg/kg] | Activity (Mus musculus [8]) | Activity (Mus musculus [9]) | ED50 (Mus musculus [9]) [mg/kg] | Time (Mus musculus [10]) [min] | MPE (Mus musculus [11]) [%] | Time (Mus musculus [12]) [min] | half-life [13] [min] | half-life [14] [min] |
| --- | --- | --- | --- | --- | --- | --- | --- | --- | --- | --- | --- | --- | --- | --- | --- | --- | --- |
| Cc1cc(O)cc(C)c1C[C@H](N)C(=O)N[C@H](CCCNC(=N)N)C(=O)N[C@@H](Cc1ccccc1)C(=O)N[C@@H](COCc1cn([C@@H]2O[C@H](CO)[C@H](O)[C@H](O)[C@H]2O)nn1)C(N)=O (H-[Dmt][dR]FS(X1)-NH2) | 9.95 | 8.20 | 8.31 | 9.46 |  |  |  |  |  |  |  |  |  |  |  |  |  |
| Cc1cc(O)cc(C)c1C[C@H](N)C(=O)N[C@H](CCCNC(=N)N)C(=O)N[C@@H](Cc1ccccc1)C(=O)N[C@@H](Cc1cn([C@@H]2O[C@H](CO)[C@@H](O)[C@H](O)[C@H]2O)nn1)C(N)=O | 9.69 | 7.92 | 8.56 | 8.84 | 40 | Stable | tde | Dose-dependent effect | 0.31 | tde | Dose-dependent effect | 0.34 | 60 | 40 |  |  |  |
| Cc1cc(O)cc(C)c1C[C@H](N)C(=O)N[C@H](CCCNC(=N)N)C(=O)N[C@@H](Cc1ccccc1)C(=O)N[C@@H](CCCCN)C(N)=O |  |  |  |  | 40 |  | tde | Dose-dependent effect | 0.25 | tde | Dose-dependent effect | 0.17 | 60 | 40 |  |  |  |
| N=C(N)NCCC[C@@H](NC(=O)[C@@H](N)Cc1ccc(OCc2cn([C@@H]3O[C@H](CO)[C@H](O)[C@H](O)[C@H]3O)nn2)cc1)C(=O)N[C@@H](Cc1ccccc1)C(=O)N[C@@H](CCCCN)C(N)=O | 7.42 | < 5.30 | 5.70 | 5.93 |  |  |  |  |  |  |  |  |  |  |  |  |  |
| Cc1cc(O)cc(C)c1C[C@H](N)C(=O)N[C@H](CCCNC(=N)N)C(=O)N[C@@H](Cc1ccccc1)C(=O)N[C@@H](Cc1cn([C@@H]2O[C@H](CO)[C@H](O)[C@H](O)[C@H]2O)nn1)C(N)=O | 9.65 | 7.81 | 8.70 | 9.18 | 40 | Stable | tde | Dose-dependent effect | 0.4 | tde | Dose-dependent effect | 0.27 | 60 | 40 | 60 |  |  |
| Cc1cc(O)cc(C)c1C[C@H](N)C(=O)N[C@H](CCCNC(=N)N)C(=O)N[C@@H](Cc1ccccc1)C(=O)N[C@@H](Cc1ccc(OCc2cn([C@@H]3O[C@H](CO)[C@H](O)[C@H](O)[C@H]3O)nn2)cc1)C(N)=O (H-[Dmt][dR]FY(X1)-NH2) | 9.54 | 7.65 | 8.22 | 8.64 |  |  |  |  |  |  |  |  |  |  |  |  |  |
| Cc1cc(O)cc(C)c1C[C@H](N)C(=O)N1CCC[C@H]1C(=O)N[C@@H](Cc1ccccc1)C(=O)N[C@@H](Cc1ccccc1)C(N)=O |  |  |  |  |  |  |  |  |  |  |  |  |  |  |  | 39.5 | 53 |
| NCCCC[C@H](NC(=O)[C@H](Cc1ccccc1)NC(=O)[C@@H](CCCN=C(N)N)NC(=O)[C@@H](N)Cc1ccc(O)cc1)C(N)=O |  |  |  | 6.60 |  |  |  |  |  |  |  |  |  |  |  |  |  |
